# Assay results taken from paper PMC11618768 (Scientific Reports, 2024).
# Where “and” joins values, the source holds several entries; their conditions need not be identical. Equal values may be shown once.
# Experiments:
# MRSA [1] = details: cited from earlier work
# MRSA [2] = details: cited from earlier work; remark: listed apart in the source
# MRSA (ATCC 433000) [3] = assay: Time-kill assay; format: cell-based, Methicillin-resistant Staphylococcus aureus; details: 24 h
# Method in brief: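 MRSA grown to log phase in LB (37 °C, 180 rpm) and adjusted to 1 × 10^6 CFU/mL. Incubated in 24-well plates with test compound at 0, 1/2×MIC or MIC for 24 h at 37 °C. Sampled every 2 h, with absorbance read at 570 nm.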
# S. aureus = details: cited from earlier work
# MRSA-244425 = assay: MIC and MBC, broth dilution; format: cell-based, Methicillin-resistant Staphylococcus aureus; details: MRSA-244,425, clinical isolate
# Method in brief: (§1)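 Strains were grown from LB agar colonies in LB (180 rpm, 37 °C, 12 h), then diluted 1:100 and grown 3 h to log phase. The inoculum was adjusted to 1 × 10^6 CFU/mL for 96-well broth dilution, 37 °C, 18 h. MIC was the lowest concentration without visible growth. For MBC, 100.0 µL per well was plated on MHA (37 °C, 16–20 h); MBC was the lowest concentration without colonies.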
# HaCat cells = assay: Cell viability assay using MTT; format: cell-based
# Method in brief: (§2)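 Cells were kept in RPMI 1640 with 10% FBS and 1% penicillin-streptomycin at 37 °C, 5% CO2. They were seeded at 1 × 10^5 cells/well and grown 24 h to about 80% confluence. After medium removal, test compound was added at final 0.78125–100.0 µg/mL (twofold series), with a 0.5% DMSO control. Exposure was 24 h or 48 h, then MTT for 4 h, A490. Three repeats; IC50 derived.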
# MRSA-244135 = assay: MIC and MBC, broth dilution; format: cell-based, Methicillin-resistant Staphylococcus aureus; details: MRSA-244,135, clinical isolate
# Method in brief: as §1
# HK-2 cells = assay: Cell viability assay using MTT; format: cell-based
# Method in brief: as §2
# MRSA-244757 = assay: MIC and MBC, broth dilution; format: cell-based, Methicillin-resistant Staphylococcus aureus; details: MRSA-244,757, clinical isolate
# Method in brief: as §1
# MRSA [4] = assay: Mouse skin infection model; format: in vivo; details: day 13; 2.0 µg/mL once daily, mice
# Method in brief: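 SPF male and female mice (18.0–22.0 g) had dorsal fur shaved and both sides of the back scalded with a scaldometer. 20.0 µL log-phase MRSA (1.5-3 × 10^6 CFU/mL in sterile saline) went onto each wound, which was then covered with sterile gauze. Test compound or vancomycin (2.0 µg/mL, 20.0 µL) was applied topically once daily, and model mice got solvent. Wounds were photographed daily for 13 days, and H&E sections were taken on day 13 (n = 6).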
# MRSA-244410 = assay: MIC and MBC, broth dilution; format: cell-based, Methicillin-resistant Staphylococcus aureus; details: MRSA-244,410, clinical isolate
# Method in brief: as §1
# human KB carcinoma cells = details: cited from earlier work
# [5] = tested on: rabbit red blood cells (RBCs); assay: In vitro hemolysis assay; format: cell-based; details: 1 h, rabbit erythrocytes
# Method in brief: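 Rabbit erythrocytes were exposed 1 h to test compound at 1/2×, 1× and 2× MIC. After centrifugation, supernatants were read spectrophotometrically at 570 nm and photographed. PBS served as negative control, and a positive control was included. n = 3.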
# MRSA strain (ATCC 43300) = assay: MIC and MBC, broth dilution; format: cell-based, Methicillin-resistant Staphylococcus aureus
# Method in brief: as §1
# MRSA-244358 = assay: MIC and MBC, broth dilution; format: cell-based, Methicillin-resistant Staphylococcus aureus; details: MRSA-244,358, clinical isolate
# Method in brief: as §1
# MRSA-244862 = assay: MIC and MBC, broth dilution; format: cell-based, Methicillin-resistant Staphylococcus aureus; details: MRSA-244,862, clinical isolate
# Method in brief: as §1
# P. notatum = details: cited from earlier work
# B. subtilis = details: cited from earlier work
# MRSA-244268 = assay: MIC and MBC, broth dilution; format: cell-based, Methicillin-resistant Staphylococcus aureus; details: MRSA-244,268, clinical isolate
# Method in brief: as §1
# MRSA (ATCC 433000) [6] = assay: Scanning electron microscopy; format: cell-based, Methicillin-resistant Staphylococcus aureus; details: 2×MIC, 12 h
# Method in brief: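 Log-phase MRSA exposed to test compound at 2×MIC for 12 h at 37 °C, with untreated cells as blank control. Cells were washed three times in PBS […]. They were fixed in 2.5% glutaraldehyde plus 2% paraformaldehyde for 12 h, air-dried and imaged by scanning electron microscopy.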
# MRSA (ATCC 433000) [7] = assay: SYTOX green and PI assay; format: cell-based, Methicillin-resistant Staphylococcus aureus; details: 1/2×, 2×MIC, 12 h
# Method in brief: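 Log-phase MRSA grown in LB at 37 °C, 180 rpm, adjusted to 1 × 10^6 CFU/mL. Exposed to test compound at 1/2×, 1× and 2×MIC for 12 h at 37 °C, then stained with SYTO 9 and PI for 30 min in the dark. Washed twice in PBS (pH 7.5, 0.1 M), then imaged by fluorescence microscopy: green marks viable cells, red marks dead cells.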
# LO2 cells = assay: Cell viability assay using MTT; format: cell-based
# Method in brief: as §2
# MRSA-244661 = assay: MIC and MBC, broth dilution; format: cell-based, Methicillin-resistant Staphylococcus aureus; details: MRSA-244,661, clinical isolate
# Method in brief: as §1
# MRSA-244548 = assay: MIC and MBC, broth dilution; format: cell-based, Methicillin-resistant Staphylococcus aureus; details: MRSA-244,548, clinical isolate
# Method in brief: as §1
# MRSA-244288 = assay: MIC and MBC, broth dilution; format: cell-based, Methicillin-resistant Staphylococcus aureus; details: MRSA-244,288, clinical isolate
# Method in brief: as §1
molecule,measurement,setting,value
8-Methoxygriseorhodin C,MIC against MRSA,MRSA [1],0.78 µg/mL
"7,8-dideoxygriseorhodin C",Decrease in MIC on simultaneous treatment with oxacillin,MRSA [2],approximately tenfold decrease in MIC
same,Combination index,MRSA [2]; with oxacillin,< 0.5
COC1=CC(=O)c2c(O)c3c(c(O)c2C1=O)O[C@]1(Oc2c(cc4cc(C)oc(=O)c4c2O)[C@@H](O)[C@@H]1O)[C@@H]3O [Griseorhodin C],Inhibition of MRSA growth in time-kill curve,"MRSA (ATCC 433000) [3]; 1/2×MIC, vs control group",some inhibition of MRSA growth compared to the control group
same,Bacteriostatic activity in time-kill curve compared with vancomycin,MRSA (ATCC 433000) [3]; MIC,"stronger bacteriostatic activity against MRSA than the clinically positive control drug, vancomycin"
same,Inhibitory activity,S. aureus,inhibitory activity
same,MIC,MRSA-244425,1 µg/mL
same,Cell morphology under the microscope,HaCat cells; 50 ~ 100 µg/mL,"the cell morphology remained normal and the arrangement was regular, and no fragmentation or cell death was observed"
same,IC50 (cell viability),"HaCat cells; MTT, 48 h",59.27 µg/mL
same,MIC,MRSA-244135,2 µg/mL
same,Cell morphology under the microscope,HK-2 cells; 50 ~ 100 µg/mL,"the cell morphology remained normal and the arrangement was regular, and no fragmentation or cell death was observed"
same,IC50 (cell viability),"HK-2 cells; MTT, 48 h",86.32 µg/mL
same,MIC,MRSA-244757,1 µg/mL
same,HE staining of skin wound,MRSA [4],"fewer inflammatory cells, lower thickness, and better structural integrity of hair follicles and other structures compared to the Vancomycin-treated group"
same,MIC,MRSA-244410,1 µg/mL
same,Inhibitory activity,human KB carcinoma cells,inhibitory activity
same,Hemolysis rate,[5]; 1/2 MIC,0.70%
same,Hemolysis rate,[5]; 2×MIC,2.13%
same,Hemolysis rate,[5]; MIC,1.77%
same,MIC,"MRSA strain (ATCC 43300); MRSA ATCC 43,300",1.0 µg/mL and 1 µg/mL
same,MIC,MRSA-244358,1 µg/mL
same,MIC,MRSA-244862,1 µg/mL
same,Inhibitory activity,P. notatum,inhibitory activity
same,Inhibitory activity,B. subtilis,inhibitory activity
same,MIC,MRSA-244268,2 µg/mL
same,Morphological changes of MRSA by SEM,MRSA (ATCC 433000) [6],"the cell walls appeared wrinkled, the surfaces showed signs of damage, and cellular integrity was compromised"
same,"LIVE/DEAD fluorescence (red dead, green viable cells)",MRSA (ATCC 433000) [7],exhibits bactericidal effects against MRSA
same,Cell morphology under the microscope,LO2 cells; 50 ~ 100 µg/mL,"the cell morphology remained normal and the arrangement was regular, and no fragmentation or cell death was observed"
same,IC50 (cell viability),"LO2 cells; MTT, 48 h",156.2 µg/mL
same,MIC,MRSA-244661,1 µg/mL
same,MIC,MRSA-244548,0.5 µg/mL
same,MIC,MRSA-244288,1 µg/mL
"CN[C@H](CC(C)C)C(=O)N[C@H]1C(=O)N[C@@H](CC(N)=O)C(=O)N[C@H]2C(=O)N[C@H]3C(=O)N[C@H](C(=O)N[C@H](C(=O)O)c4cc(O)cc(O)c4-c4cc3ccc4O)[C@H](O)c3ccc(c(Cl)c3)Oc3cc2cc(c3O[C@@H]2O[C@H](CO)[C@@H](O)[C@H](O)[C@H]2O[C@H]2C[C@](C)(N)[C@H](O)[C@H](C)O2)Oc2ccc(cc2Cl)[C@H]1O [vancomycin, reference compound]",MIC,"MRSA strain (ATCC 43300); Staphylococcus aureus, ATCC43|ATCC43300|MRSA",1 µg/mL
